Test results: ChEMBL document CHEMBL1777792, “Synthesis and evaluation of indole-based new scaffolds for antimicrobial activities--identification of promising candidates” (Bioorg Med Chem Lett, 2011)

Experiments:
Escherichia coli [1] = test: Antibacterial activity against Escherichia coli harboring ampicillin-resistance gene encoding plasmid at 238 ug/ml after 24 hrs by disc diffusion assay; format: functional; details: read-out: DIZ
Method in brief: (§1)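 Disc diffusion used an E. coli strain carrying a plasmid that encodes an ampicillin-resistance gene. Inhibition zone diameters were recorded and compared against the corresponding solvent controls.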

Candida albicans [2] = test: Antifungal activity against Candida albicans in yeast extract-peptone-glucose medium at 238 ug/ml after 48 hrs by disc diffusion assay; format: functional; details: read-out: DIZ
Method in brief: (§2)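 C. albicans cells at a set number were spread on YEPD agar, either plain or containing the cell-wall disruptant named in the line (SDS, Congo red or calcofluor white). Compound solution, or the reference solvent as control, was spotted onto 0.5 cm discs placed on the lawn. Plates were incubated at 30 °C and the inhibition zone diameter was measured.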

Candida albicans [3] = test: Antifungal activity against Candida albicans in yeast extract-peptone-glucose medium at 238 ug/ml after 48 hrs by disc diffusion assay in presence of 150 ug/ml of congo red; format: functional; method in brief: as §2
Candida albicans [4] = test: Antifungal activity against Candida albicans in yeast extract-peptone-glucose medium at 238 ug/ml after 48 hrs by disc diffusion assay in presence of 0.01% of sodium dodecylsulphate; format: functional; details: read-out: DIZ; method in brief: as §2
Candida albicans [5] = test: Antifungal activity against Candida albicans in yeast extract-peptone-glucose medium at 238 ug/ml after 48 hrs by disc diffusion assay in presence of […]; format: functional
Method in brief: (§3)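 This is a C. albicans disc diffusion on YEPD agar containing rhodamine 6G, a substrate of the Cdr1p/Cdr2p ATP-dependent efflux pumps, to test for enhanced R6G toxicity. A set number of cells was spread, and 0.5 cm discs were spotted with compound solution or reference solvent. Plates were incubated at 30 °C and the zone diameter was measured.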

Escherichia coli [6] = test: Antibacterial activity against Escherichia coli harboring ampicillin-resistance gene encoding plasmid at 187 ug/ml after 24 hrs by disc diffusion assay; format: functional; details: read-out: DIZ; method in brief: as §1
Candida albicans [7] = test: Antifungal activity against Candida albicans in yeast extract-peptone-glucose medium at 187 ug/ml after 48 hrs by disc diffusion assay; format: functional; details: read-out: DIZ; method in brief: as §2
Candida albicans [8] = test: Antifungal activity against Candida albicans in yeast extract-peptone-glucose medium at 187 ug/ml after 48 hrs by disc diffusion assay in presence of 100 ug/ml of calcofluor white; format: functional; method in brief: as §2
Candida albicans [9] = test: Antifungal activity against Candida albicans in yeast extract-peptone-glucose medium at 187 ug/ml after 48 hrs by disc diffusion assay in presence of 150 ug/ml of congo red; format: functional; method in brief: as §2
Candida albicans [10] = test: Antifungal activity against Candida albicans in yeast extract-peptone-glucose medium at 187 ug/ml after 48 hrs by disc diffusion assay in presence of 0.01% of sodium dodecylsulphate; format: functional; details: read-out: DIZ; method in brief: as §2
Candida albicans [11] = test: Antifungal activity against Candida albicans in yeast extract-peptone-glucose medium at 187 ug/ml after 48 hrs by disc diffusion assay in presence of […]; format: functional; method in brief: as §3
Escherichia coli [12] = test: Antibacterial activity against Escherichia coli harboring ampicillin-resistance gene encoding plasmid at 600 ug/ml after 24 hrs by disc diffusion assay; format: functional; details: read-out: DIZ; method in brief: as §1
Candida albicans [13] = test: Antifungal activity against Candida albicans in yeast extract-peptone-glucose medium at 600 ug/ml after 48 hrs by disc diffusion assay; format: functional; details: read-out: DIZ
Method in brief: (§4)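 Solid-phase assay on YEPD agar spread with a set number of C. albicans cells. Compound solution and reference solvent spotted onto 0.5 cm discs. Plates incubated at 30 °C, and inhibition zone diameter measured against solvent control.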

Candida albicans [14] = test: Antifungal activity against Candida albicans in yeast extract-peptone-glucose medium at 600 ug/ml after 48 hrs by disc diffusion assay in presence of 100 ug/ml of calcofluor white; format: functional
Method in brief: (§5)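 Disc diffusion on YEPD agar containing a cell-wall-disrupting agent (SDS, Congo red or calcofluor white) and spread with a set number of C. albicans cells. Compound and reference solvent spotted on 0.5 cm discs. Incubated at 30 °C, then inhibition zone diameter measured against solvent.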

Candida albicans [15] = test: Antifungal activity against Candida albicans in yeast extract-peptone-glucose medium at 600 ug/ml after 48 hrs by disc diffusion assay in presence of 150 ug/ml of congo red; format: functional; method in brief: as §5
Candida albicans [16] = test: Antifungal activity against Candida albicans in yeast extract-peptone-glucose medium at 600 ug/ml after 48 hrs by disc diffusion assay in presence of 0.01% of sodium dodecylsulphate; format: functional; details: read-out: DIZ; method in brief: as §5
Candida albicans [17] = test: Antifungal activity against Candida albicans in yeast extract-peptone-glucose medium at 600 ug/ml after 48 hrs by disc diffusion assay in presence of […]; format: functional; details: in the assay text read “20 ug/ml” for “150 ug/ml”
Method in brief: (§6)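 Tests whether compounds enhance the toxicity of rhodamine 6G, a substrate of the Cdr1p/Cdr2p drug pumps. YEPD agar containing R6G spread with C. albicans. Compound and solvent spotted on 0.5 cm discs, incubated at 30 °C, and zone diameter read relative to solvent control.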

Candida albicans [18] = test: Antifungal activity against Candida albicans in synthetic dextrose minimal medium after 48 hrs by ELISA based serial dilution method
Escherichia coli [19] = test: Antibacterial activity against Escherichia coli harboring ampicillin-resistance gene encoding plasmid at 545 ug/ml after 24 hrs by disc diffusion assay; format: functional; details: read-out: DIZ; method in brief: as §1
Candida albicans [20] = test: Antifungal activity against Candida albicans in yeast extract-peptone-glucose medium at 545 ug/ml after 48 hrs by disc diffusion assay; format: functional; details: read-out: DIZ; method in brief: as §2
Candida albicans [21] = test: Antifungal activity against Candida albicans in yeast extract-peptone-glucose medium at 545 ug/ml after 48 hrs by disc diffusion assay in presence of 100 ug/ml of calcofluor white; format: functional
Method in brief: (§7)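 C. albicans cells were spread at a set number over YEPD agar containing the additive named in the line. Discs 0.5 cm across were placed on the lawn and spotted with test compound solution or reference solvent. Plates were incubated at 30 °C. The inhibition zone diameter was measured in mm and compared with the solvent-control disc.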

Candida albicans [22] = test: Antifungal activity against Candida albicans in yeast extract-peptone-glucose medium at 545 ug/ml after 48 hrs by disc diffusion assay in presence of 150 ug/ml of congo red; format: functional; method in brief: as §7
Candida albicans [23] = test: Antifungal activity against Candida albicans in yeast extract-peptone-glucose medium at 545 ug/ml after 48 hrs by disc diffusion assay in presence of 0.01% of sodium dodecylsulphate; format: functional; details: read-out: DIZ; method in brief: as §2
Candida albicans [24] = test: Antifungal activity against Candida albicans in yeast extract-peptone-glucose medium at 545 ug/ml after 48 hrs by disc diffusion assay in presence of 150 ug/ml of rhodamine 6G; format: functional; method in brief: as §7
Escherichia coli [25] = test: Antibacterial activity against Escherichia coli harboring ampicillin-resistance gene encoding plasmid at 257 ug/ml after 24 hrs by disc diffusion assay; format: functional; details: read-out: DIZ; method in brief: as §1
Candida albicans [26] = test: Antifungal activity against Candida albicans in yeast extract-peptone-glucose medium at 257 ug/ml after 48 hrs by disc diffusion assay; format: functional; details: read-out: DIZ; method in brief: as §4
Candida albicans [27] = test: Antifungal activity against Candida albicans in yeast extract-peptone-glucose medium at 257 ug/ml after 48 hrs by disc diffusion assay in presence of 100 ug/ml of calcofluor white; format: functional; method in brief: as §5
Candida albicans [28] = test: Antifungal activity against Candida albicans in yeast extract-peptone-glucose medium at 257 ug/ml after 48 hrs by disc diffusion assay in presence of 150 ug/ml of congo red; format: functional; method in brief: as §5
Candida albicans [29] = test: Antifungal activity against Candida albicans in yeast extract-peptone-glucose medium at 257 ug/ml after 48 hrs by disc diffusion assay in presence of 0.01% of sodium dodecylsulphate; format: functional; details: read-out: DIZ; method in brief: as §5
Candida albicans [30] = test: Antifungal activity against Candida albicans in yeast extract-peptone-glucose medium at 257 ug/ml after 48 hrs by disc diffusion assay in presence of […]; format: functional; details: in the assay text read “20 ug/ml” for “150 ug/ml”; method in brief: as §6
Escherichia coli [31] = test: Antibacterial activity against Escherichia coli harboring ampicillin-resistance gene encoding plasmid at 357 ug/ml after 24 hrs by disc diffusion assay; format: functional; details: read-out: DIZ; method in brief: as §1
Candida albicans [32] = test: Antifungal activity against Candida albicans in yeast extract-peptone-glucose medium at 357 ug/ml after 48 hrs by disc diffusion assay; format: functional; details: read-out: DIZ; method in brief: as §2
Candida albicans [33] = test: Antifungal activity against Candida albicans in yeast extract-peptone-glucose medium at 357 ug/ml after 48 hrs by disc diffusion assay in presence of 100 ug/ml of calcofluor white; format: functional; method in brief: as §2
Candida albicans [34] = test: Antifungal activity against Candida albicans in yeast extract-peptone-glucose medium at 357 ug/ml after 48 hrs by disc diffusion assay in presence of 150 ug/ml of congo red; format: functional; method in brief: as §2

SMILES: O=C(C(=O)N1CCCCC1)c1cn(CCCCCCn2cc(C(=O)C(=O)N3CCCCC3)c3ccccc32)c2ccccc12
- zone of inhibition at 238 µg/mL (Escherichia coli [1]): 7.5 mm
- zone of inhibition at 238 µg/mL (Candida albicans [2]): 6.5 mm
- diameter of the inhibition zone (DIZ) (Candida albicans [3]): 6 mm
- zone of inhibition at 238 µg/mL (Candida albicans [4]): 6.5 mm
- diameter of the inhibition zone (DIZ) (Candida albicans [5]): 5.5 mm

SMILES: O=C(C(=O)N1CCCC1)c1cn(Cc2ccc(Cn3cc(C(=O)C(=O)N4CCCC4)c4ccccc43)cc2)c2ccccc12
- zone of inhibition at 187 µg/mL (Escherichia coli [6]): 7 mm
- zone of inhibition at 187 µg/mL (Candida albicans [7]): 7.5 mm
- diameter of the inhibition zone (DIZ) (Candida albicans [8]): 6.5 mm
- diameter of the inhibition zone (DIZ) (Candida albicans [9]): 7 mm
- zone of inhibition at 187 µg/mL (Candida albicans [10]): 8 mm
- diameter of the inhibition zone (DIZ) (Candida albicans [11]): 7 mm

SMILES: O=C(NCc1ccccc1)C(=O)c1cn(Cc2ccc(Cn3cc(C(=O)C(=O)NCc4ccccc4)c4ccccc43)cc2)c2ccccc12
- zone of inhibition at 600 µg/mL (Escherichia coli [12]): 9 mm
- zone of inhibition at 600 µg/mL (Candida albicans [13]): 12.5 mm
- diameter of the inhibition zone (DIZ) (Candida albicans [14]): 11.5 mm
- diameter of the inhibition zone (DIZ) (Candida albicans [15]): 10.5 mm
- zone of inhibition at 600 µg/mL (Candida albicans [16]): 12.5 mm
- diameter of the inhibition zone (DIZ) (Candida albicans [17]): 11 mm
- IC50 (Candida albicans [18]): 0.02 mM

SMILES: O=C(C(=O)N1CCCC1)c1cn(CCCCCCn2cc(C(=O)C(=O)N3CCCC3)c3ccccc32)c2ccccc12
- zone of inhibition at 545 µg/mL (Escherichia coli [19]): 11.5 mm
- zone of inhibition at 545 µg/mL (Candida albicans [20]): 14.5 mm
- diameter of the inhibition zone (DIZ) (Candida albicans [21]): 11 mm
- diameter of the inhibition zone (DIZ) (Candida albicans [22]): 10.5 mm
- zone of inhibition at 545 µg/mL (Candida albicans [23]): 15.5 mm
- diameter of the inhibition zone (DIZ) (Candida albicans [24]): 12.5 mm

SMILES: O=C(C(=O)N1CCCC1)c1cn(CCCn2cc(C(=O)C(=O)N3CCCC3)c3cc(Br)ccc32)c2ccc(Br)cc12
- zone of inhibition at 257 µg/mL (Escherichia coli [25]): 13.5 mm
- zone of inhibition at 257 µg/mL (Candida albicans [26]): 11.5 mm
- diameter of the inhibition zone (DIZ) (Candida albicans [27]): 11.5 mm
- diameter of the inhibition zone (DIZ) (Candida albicans [28]): 11.5 mm
- zone of inhibition at 257 µg/mL (Candida albicans [29]): 11.5 mm
- diameter of the inhibition zone (DIZ) (Candida albicans [30]): 12 mm
- IC50 (Candida albicans [18]): 29.2 mM

SMILES: O=C(C(=O)N1CCOCC1)c1cn(CCCCCCn2cc(C(=O)C(=O)N3CCOCC3)c3ccccc32)c2ccccc12
- zone of inhibition at 357 µg/mL (Escherichia coli [31]): 7.5 mm
- zone of inhibition at 357 µg/mL (Candida albicans [32]): 5.5 mm
- diameter of the inhibition zone (DIZ) (Candida albicans [33]): 6.5 mm
- diameter of the inhibition zone (DIZ) (Candida albicans [34]): 6.5 mm
